ChEMBL document CHEMBL2163220 (J Med Chem, 2012)
Changes are numbered by the printed parent chain. Calls of active or inactive are those of the source. The rule behind the calls is not given here.

Assays:
[1] = system: T1, Androgen receptor (Homo sapiens), P10275 [W742C]; assay: Antagonist activity at androgen receptor W741C mutant expressed in human PC3 cells assessed as reduction in DHT-induced receptor transactivation at 0.1 to 1 uM by luciferase reporter gene assay; format: functional, cell-based; conditions: PC-3
T1 sequence (whole entry): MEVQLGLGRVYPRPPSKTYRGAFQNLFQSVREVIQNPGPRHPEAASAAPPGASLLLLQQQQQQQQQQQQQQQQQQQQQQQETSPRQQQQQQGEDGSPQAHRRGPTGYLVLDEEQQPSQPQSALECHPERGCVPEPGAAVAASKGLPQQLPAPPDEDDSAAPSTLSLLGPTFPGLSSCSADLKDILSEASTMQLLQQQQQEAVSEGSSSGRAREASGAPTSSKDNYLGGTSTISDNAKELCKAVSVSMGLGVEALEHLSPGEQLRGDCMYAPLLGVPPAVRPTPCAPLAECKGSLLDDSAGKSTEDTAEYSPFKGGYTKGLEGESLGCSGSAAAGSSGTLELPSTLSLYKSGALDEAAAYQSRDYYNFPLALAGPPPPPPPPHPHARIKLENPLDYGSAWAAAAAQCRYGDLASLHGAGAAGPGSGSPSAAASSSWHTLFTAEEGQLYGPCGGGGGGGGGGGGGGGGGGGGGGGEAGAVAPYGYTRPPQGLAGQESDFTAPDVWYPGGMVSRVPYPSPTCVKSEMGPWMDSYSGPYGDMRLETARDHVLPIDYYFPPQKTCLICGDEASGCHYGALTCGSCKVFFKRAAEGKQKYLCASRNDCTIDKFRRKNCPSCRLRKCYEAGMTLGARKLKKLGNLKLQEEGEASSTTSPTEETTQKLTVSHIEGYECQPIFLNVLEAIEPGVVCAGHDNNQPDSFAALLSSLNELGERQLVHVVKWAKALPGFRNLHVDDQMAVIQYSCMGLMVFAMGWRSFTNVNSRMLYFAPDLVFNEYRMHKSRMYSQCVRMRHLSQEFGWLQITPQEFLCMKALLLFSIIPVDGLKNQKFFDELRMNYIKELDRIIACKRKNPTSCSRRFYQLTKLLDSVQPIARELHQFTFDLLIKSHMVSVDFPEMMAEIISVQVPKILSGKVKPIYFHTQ
Method in brief: (§1)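 Full-length wild-type or mutant AR plasmid transiently transfected into PC-3 cells with MMTV-luc and Renilla luciferase reporters. Cells treated with DMSO vehicle or compound at 0.1 and 1 μM, alone or with 0.1 nM DHT. Luciferase read as relative luciferase units. Run in triplicate.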

LNCaP (Homo sapiens) = assay: Effect on androgen receptor gene expression in human LNCaP cells at 1 or 2.5 uM incubated for 24 hrs by RT-PCR
[2] = target: T2, Glucocorticoid receptor (Homo sapiens) (UniProt P04150); assay: Antagonist activity at glucocorticoid receptor expressed in human PC3 cells assessed as reduction in dexamethasone-induced receptor transactivation at 1 uM by luciferase reporter gene assay; format: functional, cell-based; conditions: PC-3
T2 sequence (whole entry): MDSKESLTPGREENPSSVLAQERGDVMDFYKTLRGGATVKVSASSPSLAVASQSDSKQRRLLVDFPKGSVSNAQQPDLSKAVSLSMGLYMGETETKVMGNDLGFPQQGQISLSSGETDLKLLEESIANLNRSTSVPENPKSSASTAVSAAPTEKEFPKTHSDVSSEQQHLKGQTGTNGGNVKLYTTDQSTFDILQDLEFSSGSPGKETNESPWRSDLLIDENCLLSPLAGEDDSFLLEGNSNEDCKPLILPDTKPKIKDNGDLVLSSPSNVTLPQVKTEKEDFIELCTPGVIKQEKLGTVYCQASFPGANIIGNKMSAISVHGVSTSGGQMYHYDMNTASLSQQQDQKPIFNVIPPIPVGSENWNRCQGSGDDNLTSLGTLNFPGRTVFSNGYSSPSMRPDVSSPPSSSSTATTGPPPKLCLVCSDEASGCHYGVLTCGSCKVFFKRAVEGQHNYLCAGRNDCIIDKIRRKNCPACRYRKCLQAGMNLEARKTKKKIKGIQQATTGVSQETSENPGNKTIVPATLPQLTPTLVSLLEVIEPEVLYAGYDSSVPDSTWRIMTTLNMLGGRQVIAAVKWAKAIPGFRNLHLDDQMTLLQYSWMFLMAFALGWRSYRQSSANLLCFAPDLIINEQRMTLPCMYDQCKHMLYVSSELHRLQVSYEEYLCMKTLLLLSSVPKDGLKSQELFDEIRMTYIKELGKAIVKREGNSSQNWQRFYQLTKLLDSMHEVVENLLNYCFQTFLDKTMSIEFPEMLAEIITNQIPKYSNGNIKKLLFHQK
Method in brief: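 PC-3 cells express GR endogenously and were transfected only with the MMTV-luc reporter. Compound tested at 1 μM, alone or against transactivation induced by 10 nM dexamethasone. Read-out was luciferase reporter activity.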

[3] = system: T3, Androgen receptor (Homo sapiens), P10275 [H875Y]; assay: Antagonist activity at androgen receptor H874Y mutant expressed in human PC3 cells assessed as reduction in DHT-induced receptor transactivation at 0.1 to 1 uM by luciferase reporter gene assay; format: functional, cell-based; conditions: PC-3; method in brief: as §1
T3 sequence (whole entry): T1 sequence (whole entry) with C742W, H875Y

CWR22R = assay: Cytotoxicity against human 22Rv1 cells incubated for 72 hrs by MTT assay; format: functional, cell-based; conditions: 22Rv1, 72 h
Method in brief: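 MTT assay run across a panel of prostate cancer cell lines.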

**Q.** What does the source list for Cc1coc2c1C(=O)C(=O)c1c-2ccc2c1CCCC2(C)C [TANSHINONE IIA]?
**A.** Activity [1]: Active; Activity (LNCaP (Homo sapiens)): inactive; Activity [2]: inactive; Activity [3]: inactive; IC50 (CWR22R): 6.7 µM
